# Laboratory results from ChEMBL document CHEMBL1131029, “Synthesis and in vitro efficacy of transferrin conjugates of the anticancer drug chlorambucil” (J Med Chem, 1998).
# Legend:
# Homo sapiens [1] = species on record: Homo sapiens; assay: Alkylating activity of compound remaining after 24 hours of incubation with 10% human blood serum; format: functional
# MOLT-4 = assay: In vitro inhibitory activity against acute lymphoblastic leukemia (MOLT4) cell line.; format: functional, cell-based; settings: Homo sapiens
# In short: (§1)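 MCF7 (trypsinized monolayer) or MOLT4 (suspension) cells in RPMI 1640 with 10% FCS, plated at 1.0 × 10^5 cells/mL and allowed 24 h recovery. Then 6 days continuous drug exposure, 0.15–40 µM, triplicate wells. Propidium iodide fluorescence read (ex 530/em 620) before and after freeze-kill; viable cells = FU2 − FU1; %T/C; IC50 as mean ± SD, n = 3.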
# Homo sapiens [2] = species on record: Homo sapiens; assay: Alkylating activity of compound remaining after 96 hours of incubation with 10% human blood serum; format: functional
# MCF7 = assay: In vitro inhibitory activity against mammary carcinoma (MCF-7) cell line.; format: functional, cell-based; settings: Homo sapiens; in short: as §1
# [3] = Time required to reduce the alkylating activity of 10% human blood serum from its initial value by 50%.; format: ADME, Plasma
# Homo sapiens [4] = species on record: Homo sapiens; assay: Alkylating activity of compound remaining after 48 hours of incubation with 10% human blood serum; format: functional
SMILES,Activity (Homo sapiens [1]) [%],IC50 (MOLT-4) [µM],Activity (Homo sapiens [2]) [%],IC50 (MCF7) [µM],half-life [3] [h],Activity (Homo sapiens [4]) [%]
O=C(CCCc1ccc(N(CCCl)CCCl)cc1)N/N=C/c1cccc(N2C(=O)C=CC2=O)c1,24.1,7.5,13.4,35.5,5.9,14.5
O=C(CCCc1ccc(N(CCCl)CCCl)cc1)OCCN1C(=O)C=CC1=O,20.9,7.8,11,,3.1,13.8
O=C(CCCc1ccc(N(CCCl)CCCl)cc1)Oc1cccc(N2C(=O)C=CC2=O)c1,22.3,15.3,12.1,,4.3,15.2
C/C(=N\NC(=O)CCCc1ccc(N(CCCl)CCCl)cc1)c1cccc(N2C(=O)C=CC2=O)c1,22.9,3.3,10.9,,4.5,13.7
O=C(O)CCCc1ccc(N(CCCl)CCCl)cc1 [CHLORAMBUCIL],12.2,6.3,,24.6,4.5,6.6
O=C(CCCc1ccc(N(CCCl)CCCl)cc1)N/N=C/CN1C(=O)C=CC1=O,25,0.35,15.2,6.8,4,19.5
